# FXIIa inh 1536: factor XIIa (human) inhibition; P00748; purified FXIIa, Boc-QGR-AMC fluorogenic substrate, 2 h; inhibition, % at 5 µM; 220,000 compounds, 0.3% hits; in the data active = inhibition above about 40%
# Target sequence (P00748 20-372 limits assumed): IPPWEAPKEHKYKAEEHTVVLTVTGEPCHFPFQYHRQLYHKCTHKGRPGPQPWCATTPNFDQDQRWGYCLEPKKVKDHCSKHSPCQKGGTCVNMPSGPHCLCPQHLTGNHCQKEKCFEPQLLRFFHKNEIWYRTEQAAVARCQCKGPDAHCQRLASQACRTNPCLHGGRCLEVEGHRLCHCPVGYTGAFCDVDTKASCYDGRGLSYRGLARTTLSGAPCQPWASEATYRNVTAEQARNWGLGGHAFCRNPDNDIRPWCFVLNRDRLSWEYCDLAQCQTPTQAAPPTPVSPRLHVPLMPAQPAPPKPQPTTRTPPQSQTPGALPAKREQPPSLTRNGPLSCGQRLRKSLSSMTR
# Target sequence (P00748 373-615 limits assumed): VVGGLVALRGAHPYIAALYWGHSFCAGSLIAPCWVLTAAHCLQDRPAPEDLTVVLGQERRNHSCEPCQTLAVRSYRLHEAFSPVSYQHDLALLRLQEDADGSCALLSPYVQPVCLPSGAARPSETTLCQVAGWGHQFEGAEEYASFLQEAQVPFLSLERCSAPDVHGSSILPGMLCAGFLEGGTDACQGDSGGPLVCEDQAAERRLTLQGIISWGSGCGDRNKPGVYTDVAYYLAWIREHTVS
# FXIa inh 1536: factor XIa (human) inhibition; AID 798; inhibition, % at 5 µM; P03951; 220,000 compounds, 0.14% hits; purified FXIa, Boc-Glu-Ala-Arg-AMC fluorogenic substrate;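 active = inhibition of at least 40%; inactive = inhibition below 40%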;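 also: fluorescence of freed AMC excited at 355 nm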
# Thrombin inh: inhibitors of human thrombin; P00734; alpha-thrombin, Boc-VPR-AMC fluorogenic substrate cleavage; inhibition, % at 5 µM; 220,000 compounds, 0.26% hits; AID 1046;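 active = inhibition at or above 40%; inactive = inhibition below 40%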
#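 System: human alpha-thrombin protein; Compound dosing: one concentration per compound, 5 µM, with 0.2% DMSO; Timing: reaction at room temperature; Technique: AMC fluorescence, 355/460 nm; Controls: enzyme without compound as high, wells lacking enzyme as low.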
# EP2 modulator: modulators of human EP2 prostaglandin E2 receptor; 260,000 compounds, 0.83% hits; AID 940; EP2-expressing cells, cAMP HTRF FRET, PGE2 co-stimulation; P43116; induction, % at 25 µM;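 active = compounds whose cAMP rise, as percent of the full-agonist control response, exceeds 60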;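 also: rat C6 glioma line stably carrying human EP2 under a CMV promoter; the protocol text gives 20 µM as final concentration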
# hK5 inh: kallikrein 5 (human) inhibition | recombinant hK5, fluorogenic AMC substrate cleavage | AID 873 | inhibition, % at 5 µM | 210,000 compounds, 0.59% hits | Q9Y337;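 active = inhibition of 40% or more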
# PGE2 EP2 inh: blocks the human prostaglandin E2 receptor EP2; P43116; C6 glioma cells expressing human EP2, cAMP TR-FRET; cells stimulated with saturating PGE2; inhibition, % at 25 µM; 260,000 compounds, 0.52% hits; AID 1422;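 active = percent inhibition above 40 after rounding to a whole number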;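 also: rat C6 glioma host cells with rolipram phosphodiesterase inhibitor present; the protocol text gives 20 µM as final concentration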
# Hits are given with their value; 0 = inactive; - = not tested or not shown; ! = not active in a repeat. A selection: hits, their analogues and other compounds. The true share with any hit is near 2.1%.
SMILES,FXIIa inh 1536,FXIa inh 1536,Thrombin inh,EP2 modulator,hK5 inh,PGE2 EP2 inh
CC(=O)CCc1oc2ccccc2c1-c1ccccc1,0,0,0,79,0,0
CC(C)Oc1ccc(N2CC(C(=O)Nc3nc4ccccc4s3)CC2=O)cc1 (stereo unspecified),-,-,-,0,-,0
O=C(CCN1CCCCC1c1cccnc1)NCc1ccccc1 (stereo unspecified),0,0,0,0,0,0
S=C(Nc1ccc(Cl)cc1)NC1CC2CCCC(C1)N2C1CC1 (stereo unspecified),0,0,0,0,0,48!
CC(C)[C@@H](Cn1nc(C2CC2)ccc1=O)NC(=O)C1CCC1,-,-,-,0,-,-
Cc1cc(C(F)(F)F)c2c(NCc3ccnc4ccccc34)n[nH]c2n1,-,-,-,0,-,0
NC(=O)c1ccsc1NC(=O)c1nc(-c2ccccc2)n(-c2ccccc2)n1,0,0,44.1,0,0,0
O=C(CN(Cc1ccccc1F)C(=O)c1csnn1)NC1CCCC1,-,-,-,0,-,0
COc1ccc2c(c1)NC1(CCN(C(=O)c3ccc(Cn4cccn4)o3)CC1)c1cccn1-2,-,-,-,0,-,0
O=C(CCCl)N1c2ccccc2Sc2ccccc21,-,-,-,69.6,-,0
COC(=O)C(C)NC(=O)C1CCCN1S(=O)(=O)c1cc(C)c(Cl)cc1C (stereo unspecified),48,0,0,0,49,0
Cc1cccc(CN2CCN(CC(=O)N3CCCC3)C2=O)c1,0,42.9,0,0,0,0
COc1ccc(C(=O)/C=C2/Sc3cc4c(cc3N2C)OCO4)cc1,0,0,0,0,0,76.7
CC(C)Oc1ccc(C(=O)Nc2ccccc2N2CCN(C(=O)C(C)C)CC2)cc1,-,-,-,0,-,0
O=C1C=C(NCc2ccc(Cl)cc2)CCC1,0,0,0,0,49.7,0
Cc1cccc(C2(c3cccc(C)c3)OC(=O)c3ccccc32)c1,0,0,0,0,0,0
Cc1ccc2cc(CN(Cc3ccco3)Cc3nnnn3C3CCCCC3)c(=O)[nH]c2c1C,-,-,-,70.2,-,0
CCOc1cc(C2NC(=O)NC(C)=C2C(=O)Nc2ccccc2C)ccc1OCC(=O)O (stereo unspecified),-,-,-,0,-,0
CCOc1ccc2[nH]c(=O)c(CN(Cc3cccs3)C(=O)NC3CCCCC3)cc2c1,-,-,-,0,-,0
CCn1c(CNc2ccc(C)c(Cl)c2)nnc1SCC(=O)Nc1ccc(N)cc1C,-,-,-,0,-,0
O=c1c2ccccc2nc(-c2cccs2)n1-c1cccc2ccccc12,0,0,0,62.4,0,0
Cc1ccc(C(=O)C(=O)c2ccc(C)c(N)c2)cc1N,40,53,0,0,0,0
CCOC(=O)c1sc2cc([N+](=O)[O-])cc(SCCO)c2c1N,0,0,0,0,0,0
O=C(c1ccccc1)c1ccccc1NC(=O)C1CCCN1Cc1ccccc1 (stereo unspecified),0,0,0,73,0,0
CCn1c(=O)c(C(=O)Nc2nc(C)cs2)c(O)c2ccccc21,-,-,-,0,-,0
SMILES,FXIIa inh 1536,FXIa inh 1536,Thrombin inh,EP2 modulator,hK5 inh,PGE2 EP2 inh
Cc1n(CC(O)COc2ccc(Cl)cc2)c2ccccc2[n+]1C (stereo unspecified),-,-,-,0,-,0
c1ccc2sc(SCN(C3CCCCC3)C3CCCCC3)nc2c1,-,-,-,0,-,43.4
O=C(NCCc1nc(-c2ccncc2)n[nH]1)C1(c2ccc(Cl)cc2)CC1,-,-,-,0,-,0
COC(=O)c1cc(-c2ccc(C=C3C(=O)OC4(CCCC4)OC3=O)o2)ccc1Cl,-,-,-,0,-,88.0
COc1cccc(C2SCC(=O)N2c2ccc(C)cc2)c1OC (stereo unspecified),0,0,0,0,0,0
Cc1cc(SCCC(=O)O)nc2ccccc12,-,-,-,-,-,0
CCCOc1ccc(N2CC(C(=O)Nc3ncccc3C)CC2=O)cc1 (stereo unspecified),0,0,0,0,0,0
CCC(C(=O)NCc1noc(-c2ccc(C)cc2)n1)n1cnc2ccccc21 (stereo unspecified),-,-,-,0,-,0
O=C(CNC(=O)c1ccc(N2C(=O)c3ccccc3C2=O)cc1)OCC(=O)c1ccccc1,0,0,0,0,0,0
COc1ccc(N(C(C)C(=O)N2CCN(c3ccccc3OC)CC2)S(C)(=O)=O)cc1 (stereo unspecified),-,-,-,0,-,0
CCC1CCCCN1C(=S)Nc1cccc(S(=O)(=O)N(C)C)c1 (stereo unspecified),0,0,0,0,49.1,0
C=C(C)Cn1c(SCC(=O)Nc2ccc(F)cc2)nc2sc3c(c2c1=O)CCCC3,-,-,-,0,-,0
CC(C)C(=O)N1CCN(c2ccc(NC(=O)c3ccc([N+](=O)[O-])o3)cc2Cl)CC1,0,0,0,0,0,115.8
O=S(=O)(O)c1cc(O)c2c(O)c(N=Nc3cccc4ccccc34)c(S(=O)(=O)O)cc2c1,-,-,-,0,-,56.6
Cc1nc2ccccc2c(=O)n1NC(=O)c1cc(Br)ccc1Cl,0,47.1,51.2,0,43.1,0
CCN1CCOC(CC(=O)Nc2cccc(C)c2)C1=O (stereo unspecified),-,-,-,69,-,0
CCOC(=O)c1sc2cc([N+](=O)[O-])cc(SCC(=O)OC)c2c1N,0,0,0,0,68.0,0
Cn1c(-c2ccccc2)cnc1SCC(N)=O,58.8,0,0,0,0,0
COc1cc(/C=N/Nc2cc(C)nc(NS(=O)(=O)c3ccccc3)n2)ccc1O,0,66.7,0,0,0,0
Cc1ccccc1C(=O)N1CCN(c2ccc(NC(=O)c3ccc([N+](=O)[O-])o3)cc2)CC1,-,-,-,0,-,130.3
CC(C)(C)c1ccc(O)c(CN(Cc2cc(C(C)(C)C)ccc2O)C2CCCCC2)c1,-,-,-,0,-,64
COc1ccc(-c2c[n+](CC(=O)c3ccccc3)c3n2CCCCC3)cc1,0,0,0,0,0,0
O=C(NCCc1ccc2c(c1)OCCO2)c1ccc([N+](=O)[O-])cc1Cl,0,0,0,0,40,0
O=C(Nc1ccccc1Cl)C1CC(=O)N(c2ccccc2)C1 (stereo unspecified),40.6,0,0,0,0,0
CS(=O)(=O)N(CC(=O)N/N=C/c1ccccc1C(=O)O)c1cccc(Cl)c1Cl,57,0,0,0,0,0
SMILES,FXIIa inh 1536,FXIa inh 1536,Thrombin inh,EP2 modulator,hK5 inh,PGE2 EP2 inh
Cc1c(NC(=O)CSc2nc3ccccc3s2)c(=O)n(-c2ccccc2)n1C,44.8,0,0,0,0,0
CC(C)NC(=O)C1CCN(C(=O)Nc2cccc(Cl)c2)CC1,-,-,-,0,-,0
CCCC(c1nnnn1C(C)(C)C)N(Cc1ccc(OC)cc1)Cc1cc2ccc(C)cc2[nH]c1=O (stereo unspecified),-,-,-,0,-,0
CC(C)c1nc2ccccc2c2nn(CC(=O)NC3CCCC3)c(=O)n12,-,-,-,0,-,0
O=C(Oc1ccc(=O)n(-c2ccccc2)n1)c1ccc(Cl)cc1,0,51.3,0,0,0,0
CN(C)CCCn1c2c3ccccc3ccc2c2oc(=O)c3ccccc3c21,-,-,-,0,-,74
CCOC(=O)C(=CNc1cc(C)ccc1-n1cccc1)C(=O)OCC,0,0,0,64.7,0,0
CC(C)c1cc(C(F)(F)F)nc(NNc2nc(C(C)C)cc(C(F)(F)F)n2)n1,-,-,-,0,-,47.9
COC(=O)c1c(NC(=O)c2ccoc2C)sc2c1CCC2,0,0,0,0,0,0

# Screens as filed in PubChem.
